ChEMBL document CHEMBL1629583, “Establishment of in vitro susceptibility testing methodologies and comparative activities of piperacillin in combination with the penem {beta}-lactamase inhibitor BLI-489” (2009)

Legend:
Format in all cases: functional
Enterococcus faecalis = assay: Antimicrobial activity against vancomycin-resistant Enterococcus faecalis clinical isolate after 18 to 22 hrs by broth microdilution method in presence of beta-lactamase inhibitor Tazobactam
Outline: (§1)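 CLSI broth microdilution in Mueller-Hinton II broth. Antibiotic in serial dilution with the β-lactamase inhibitor held at a constant 4 μg/ml. Inoculum 10^5 CFU/ml. Incubated 18 to 22 h at 35°C in ambient air.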

Escherichia coli = assay: Antimicrobial activity against AmpC beta-lactamase-producing Escherichia coli clinical isolate after 18 to 22 hrs by broth microdilution method in presence of beta-lactamase inhibitor BLI-489
Outline: (§2)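 CLSI broth microdilution in Mueller-Hinton II broth. Piperacillin serial dilutions were combined with BLI-489 held constant at 4 μg/ml. Inoculum was 10^5 CFU/ml. Plates were incubated 18 to 22 h at 35°C in ambient air. MIC was the lowest concentration completely inhibiting growth seen by the unaided eye. Piperacillin-tazobactam interpretive criteria were applied.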

Providencia rettgeri = assay: Antimicrobial activity against Providencia rettgeri clinical isolate after 18 to 22 hrs by broth microdilution method in presence of beta-lactamase inhibitor BLI-489
Outline: (§3)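 CLSI broth microdilution in Mueller-Hinton II broth. Serial dilutions of piperacillin were tested with BLI-489 held at a constant 4 μg/ml. Inoculum was 10^5 CFU/ml. Plates were incubated 18 to 22 h at 35°C in ambient air. MIC was the lowest concentration giving complete growth inhibition by unaided eye.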

[1] = test system: Staphylococcus haemolyticus; assay: Antimicrobial activity against Staphylococcus haemolyticus clinical isolate after 18 to 22 hrs by broth microdilution method in presence of beta-lactamase inhibitor BLI-489; outline: as §3
[2] = test system: Staphylococcus epidermidis; assay: Antimicrobial activity against methicillin-susceptible Staphylococcus epidermidis clinical isolate after 18 to 22 hrs by broth microdilution method in presence of beta-lactamase inhibitor Tazobactam
Outline: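 CLSI broth microdilution of piperacillin-tazobactam in Mueller-Hinton II broth with serial dilutions. Inoculum was 10^5 CFU/ml. Incubation was 18 to 22 h at 35°C in ambient air. MIC was read as the lowest concentration giving complete inhibition of growth visible to the unaided eye.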

Providencia stuartii = assay: Antimicrobial activity against Providencia stuartii clinical isolate after 18 to 22 hrs by broth microdilution method in presence of beta-lactamase inhibitor Tazobactam
Outline: (§4)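 Piperacillin-tazobactam was tested by CLSI broth microdilution in Mueller-Hinton II broth against clinical isolates. Inoculum was 10^5 CFU/ml, with 18 to 22 h incubation at 35°C in ambient air. MIC was read as the lowest concentration completely inhibiting visible growth.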

[3] = test system: Staphylococcus epidermidis; assay: Antimicrobial activity against methicillin-susceptible Staphylococcus epidermidis clinical isolate after 18 to 22 hrs by broth microdilution method in presence of beta-lactamase inhibitor BLI-489
Outline: (§5)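 Piperacillin serially diluted with BLI-489 held at a constant 4 μg/ml, by CLSI broth microdilution in Mueller-Hinton II broth. Inoculum was 10^5 CFU/ml. Plates were incubated 18 to 22 h at 35°C in ambient air. MIC was the lowest concentration completely inhibiting growth seen by the unaided eye.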

Morganella morganii = assay: Antimicrobial activity against Morganella morganii clinical isolate after 18 to 22 hrs by broth microdilution method in presence of beta-lactamase inhibitor BLI-489; outline: as §3
Haemophilus influenzae = assay: Antimicrobial activity against beta-lactamase-negative Haemophilus influenzae clinical isolate after 18 to 22 hrs by broth microdilution method in presence of beta-lactamase inhibitor BLI-489
Outline: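 Haemophilus isolates were tested in Haemophilus test medium by CLSI broth microdilution. Serial piperacillin dilutions carried BLI-489 fixed at 4 μg/ml. Inoculum was 10^5 CFU/ml, incubated 18 to 22 h at 35°C in ambient air. MIC was the lowest concentration completely inhibiting growth by eye.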

Enterococcus faecium [4] = assay: Antimicrobial activity against vancomycin-resistant Enterococcus faecium clinical isolate after 18 to 22 hrs by broth microdilution method in presence of beta-lactamase inhibitor BLI-489; outline: as §1
Serratia marcescens = assay: Antimicrobial activity against AmpC beta-lactamase-producing Serratia marcescens clinical isolate after 18 to 22 hrs by broth microdilution method in presence of beta-lactamase inhibitor Tazobactam
Outline: (§6)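 Piperacillin-tazobactam was tested on recent clinical isolates by CLSI broth microdilution in Mueller-Hinton II broth, with tazobactam at constant 4 μg/ml. Wells held 10^5 CFU/ml and were incubated 18 to 22 h at 35°C in ambient air. MIC was the lowest concentration with no growth visible to the unaided eye.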

Streptococcus agalactiae = assay: Antimicrobial activity against Streptococcus agalactiae clinical isolate after 18 to 22 hrs by broth microdilution method in presence of beta-lactamase inhibitor Tazobactam
Outline: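 Streptococcal isolates were tested with piperacillin-tazobactam by CLSI broth microdilution in Mueller-Hinton II broth supplemented with 5% lysed horse blood. Inoculum was 10^5 CFU/ml, incubated 18 to 22 h at 35°C in ambient air. Visual endpoint: lowest concentration with complete inhibition.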

Klebsiella oxytoca = assay: Antimicrobial activity against Klebsiella oxytoca clinical isolate after 18 to 22 hrs by broth microdilution method in presence of beta-lactamase inhibitor Tazobactam; outline: as §4
Klebsiella pneumoniae [5] = assay: Antimicrobial activity against Klebsiella pneumoniae clinical isolate after 18 to 22 hrs by broth microdilution method in presence of beta-lactamase inhibitor BLI-489; outline: as §3
[6] = test system: Enterococcus casseliflavus; assay: Antimicrobial activity against Enterococcus casseliflavus clinical isolate after 18 to 22 hrs by broth microdilution method in presence of beta-lactamase inhibitor BLI-489; outline: as §2
Enterococcus faecium [7] = assay: Antimicrobial activity against Enterococcus faecium clinical isolate after 18 to 22 hrs by broth microdilution method in presence of beta-lactamase inhibitor BLI-489; outline: as §3
Klebsiella pneumoniae [8] = assay: Antimicrobial activity against class A extended spectrum beta-lactamase- and class D OXA- producing Klebsiella pneumoniae clinical isolate after 18 to 22 hrs by broth microdilution method in presence of beta-lactamase inhibitor Tazobactam; outline: as §4
Staphylococcus aureus = assay: Antimicrobial activity against methicillin-susceptible Staphylococcus aureus clinical isolate after 18 to 22 hrs by broth microdilution method in presence of beta-lactamase inhibitor BLI-489; outline: as §5
Enterococcus faecium [9] = assay: Antimicrobial activity against Enterococcus faecium clinical isolate after 18 to 22 hrs by broth microdilution method in presence of beta-lactamase inhibitor Tazobactam; outline: as §4
Acinetobacter johnsonii = assay: Antimicrobial activity against Acinetobacter johnsonii clinical isolate after 18 to 22 hrs by broth microdilution method in presence of beta-lactamase inhibitor Tazobactam; outline: as §6
[10] = test system: Staphylococcus haemolyticus; assay: Antimicrobial activity against Staphylococcus haemolyticus clinical isolate after 18 to 22 hrs by broth microdilution method in presence of beta-lactamase inhibitor Tazobactam; outline: as §4

## CCN1CCN(C(=O)N[C@@H](C(=O)N[C@@H]2C(=O)N3[C@@H]2SC(C)(C)[C@@H]3C(=O)O)c2ccccc2)C(=O)C1=O [PIPERACILLIN]
Enterococcus faecalis
  MIC50: 2 µg/mL
  MIC90: > 128 µg/mL
Escherichia coli
  MIC50: 2 µg/mL
  MIC90: 16 µg/mL
Providencia rettgeri
  MIC50: 1 µg/mL
  MIC90: 8 µg/mL
[1]
  MIC50: 32 µg/mL
  MIC90: > 128 µg/mL
[2]
  MIC50: 0.25 µg/mL
  MIC90: 0.5 µg/mL
Providencia stuartii
  MIC50: 2 µg/mL
  MIC90: 16 µg/mL
[3]
  MIC: ≤ 0.004 µg/mL
  MIC50: ≤ 0.004 µg/mL
  MIC90: ≤ 0.004 µg/mL
Morganella morganii
  MIC50: 0.25 µg/mL
  MIC90: 1 µg/mL
Haemophilus influenzae
  MIC: ≤ 0.004 µg/mL
  MIC50: ≤ 0.004 µg/mL
  MIC90: 0.015 µg/mL
Enterococcus faecium [4]
  MIC50: > 128 µg/mL
Serratia marcescens
  MIC50: 8 µg/mL
  MIC90: 16 µg/mL
Streptococcus agalactiae
  MIC50: 0.12 µg/mL
  MIC90: 0.25 µg/mL
Klebsiella oxytoca
  MIC50: 2 µg/mL
  MIC90: 8 µg/mL
Klebsiella pneumoniae [5]
  MIC50: 2 µg/mL
  MIC90: 8 µg/mL
[6]
  MIC50: 2 µg/mL
  MIC90: 8 µg/mL
Enterococcus faecium [7]
  MIC50: 4 µg/mL
  MIC90: > 128 µg/mL
Klebsiella pneumoniae [8]
  MIC50: 16 µg/mL
  MIC90: > 128 µg/mL
Staphylococcus aureus
  MIC50: 0.25 µg/mL
  MIC90: 0.5 µg/mL
Enterococcus faecium [9]
  MIC50: 32 µg/mL
  MIC90: > 128 µg/mL
Acinetobacter johnsonii
  MIC50: ≤ 0.12 µg/mL
  MIC90: 32 µg/mL
[10]
  MIC50: 32 µg/mL
  MIC90: > 128 µg/mL
